Rows were chosen to be rich in hits. Some 2.4% of all compounds tested hit in one or more screens of this group.
UBC13 inh = inhibitors of human UBC13 polyubiquitin chain formation; P61088; TR-FRET; inhibition, % at 20 µM; hit rate 0.47% among 330,000; AID 485273; in the data active = inhibition above about 45%, passing the limit was not always enough; inconclusive = no clear call, values can overlap the other calls
Target sequence (P61088 whole entry, looked up): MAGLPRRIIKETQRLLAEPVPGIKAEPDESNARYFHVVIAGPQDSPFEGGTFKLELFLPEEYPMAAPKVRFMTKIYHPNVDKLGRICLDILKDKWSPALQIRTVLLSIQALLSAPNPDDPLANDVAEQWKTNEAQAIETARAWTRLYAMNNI
FID counter = displaces DNA intercalator in HCV helicase counter-screen | DNA fluorescent intercalator displacement, fluorescence | inhibition, % at 7.9 µM | hit rate 0.17% among 290,000 | AID 1845; in the data active = inhibition above about 37%;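 note: 0% = vehicle and 100% = reference compound; higher means more ethidium bromide displaced from hairpin DNA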
ANO1 activ = activates or potentiates the mouse TMEM16A chloride channel; HEK293 TMEM16A/YFP-H148Q/I152L, iodide quench fluorescence; hits give low values; B-score at 10 µM; hit rate 0.3% among 340,000;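 active = fluorescence-ratio B-score plate-corrected deviation score at least 3 library SD below zero, with starting fluorescence score within 5 deviations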;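 note: channel opened by trigger with iodide after compound preincubation; score built on the fluorescence ratio of max minus min over baseline; more negative score means more quench and so TMEM16A activation or potentiation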
ANO1 block = inhibitors of mouse TMEM16A calcium-activated chloride channel. HEK293 TMEM16A/YFP iodide influx fluorescence, ionomycin. normalized B-score (activity score, 25-100; higher = stronger inhibition) at 10 µM. hit rate 1.2% among 310,000. AID 588511;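 active = ratio plate-corrected score three or more library SD toward inhibition, starting fluorescence score within five deviations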;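 note: score derived from kinetic fluorescence span divided by baseline fluorescence per well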
Apaf-1 inh = human Apaf-1 inhibition; O14727; inhibition, % at 20 µM; hit rate 0.71% among 330,000; reconstituted apoptosome caspase-3 activity, DEVD-Rh110 fluorescence; active = inhibition of at least 40% at 20 µM;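 note: plate controls were DMSO wells for no effect and DEVD-CHO caspase inhibitor wells for full effect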
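detection = Rh110 fluorescence intensity | test system = biochemical Apaf-1 apoptosome reconstitution | also added = cytochrome c and DEVD-Rh110 substrate | schedule = 30 min plus 50 min, RT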
An asterisk follows results filed as active; i = inactive; ? = inconclusive; nt = not tested or not shown; ! = not active in a repeat.

SMILES	UBC13 inh	FID counter	ANO1 activ	ANO1 block	Apaf-1 inh
COc1ccccc1N(C(=O)c1snc(C(N)=O)c1N)C(C(=O)NCc1ccccc1)c1ccc(O)cc1 (configuration not stated)	7	-32	i	nt	19
Cc1ccc(NC(=O)CSc2nc3c(c(=O)[nH]2)CN(Cc2ccc(F)cc2)CC3)cc1C	-4	-1	-12*	i	-2
O=C(Nc1ccc2c(c1)CCC2)c1cc2ccccc2o1	-7	-8	-5.7*	i	17
CCN1C(=O)[C@H]2[C@H]3CN=C(SCc4ccc(C)cc4)N3[C@@](Cc3ccccc3)(C(=O)OC)[C@H]2C1=O	nt	nt	nt	nt	28
COc1ccc(CNC(=O)COC(=O)c2cc(C)nc3ccccc23)cc1	-2	nt	i	nt	1
O=C(c1ccc(S(=O)(=O)N2CCCCCC2)cc1)N1CCC(CN2C(=O)c3cccc4cccc(c34)C2=O)CC1	46*	-1	i	i	20
Cc1cc(OCC(=O)Nc2ccncc2)cc(C)c1Br	5	-3	i	i	0
O=C1c2ccccc2-c2onc3ccc(NCCCn4ccnc4)c1c23	-326	69*	nt	i	6
O=C(COC(=O)c1cc(S(=O)(=O)N2CCCC2)ccc1O)Nc1ccc(SC(F)F)cc1	14	nt	-26*	nt	0
CC1CCN(S(=O)(=O)c2nnc(NC(=O)c3cccc([N+](=O)[O-])c3)s2)CC1	-10	-30	i	i	8
O=C(Cc1ccc(Cl)cc1)Nc1ncc([N+](=O)[O-])s1	nt	13	-42*	nt	nt
CC(C)Cn1c(SCC(=O)NC(=O)NC2CCCC2)nc2ccccc21	7	-26	i	25*	13
O=C(CN1CCCCCC1)N/N=C/c1cccc(Cl)c1Cl	2	4	i	i	4
Cc1cccc(Sc2c(C=O)c3ccccc3n2C)c1	37	-1	i	25*	13
Cc1cc(C)cc(NC(=O)[C@H](Cc2c[nH]c3ccccc23)NC(=O)[C@@H]2Cc3ccccc3CN2)c1	13	40*	i	i	17
CCCCC(=Nc1ccc(N)cc1)C1=C(O)C(C(=O)OC)C(C)(C)CC1=O (configuration not stated)	-29	-5	i	i	62*
Cc1c(CCC(=O)NCCCn2ccnc2)c(=O)oc2c(C)c3occ(C(C)(C)C)c3cc12	9	38*	i	i	30
COc1ccc(-c2nc(NC(=O)CSCCO)sc2C)cc1	12	-16	i	i	-1
CCc1ccc(Oc2coc3cc(OCC(=O)Nc4cc(C)ccc4C)ccc3c2=O)cc1	1	-1	i	i	-7
NC1=NC[C@H](Cc2ccc(O)cc2)N1CCCCC1CCCCC1	73*	nt	i	i	53*
CN(C(=O)c1cccc(COc2ccc(Cl)cc2Cl)c1)c1ccccc1	nt	-18	i	25*	nt
O=C(Nc1ncc([N+](=O)[O-])s1)c1ccc2c(c1)OCO2	-14	9	i	100*	4
c1ccc(Cn2nnnc2C(c2cccs2)N2CCCCCC2)cc1 (configuration not stated)	-6	-16	i	100*	18
Cc1ccccc1NC(=O)c1ccccc1O	4	1	i	25*	-13
Cc1ccc(S(=O)(=O)N2CCC[C@H]2C(=O)OCC(=O)c2ccc3c(c2)NC(=O)CO3)cc1	5	-31	i	25*	4
SMILES	UBC13 inh	FID counter	ANO1 activ	ANO1 block	Apaf-1 inh
C#CCOCCOCCOCCNc1nc(N2CCN(C(=O)CCCCCCCCCCNC(=O)[C@@H](CCSC)n3cc(CCO)nn3)CC2)nc(N2CCN(C(=O)CCCCCCCCCCNC(=O)[C@H]([C@@H](C)CC)n3cc(CCCCCN)nn3)CC2)n1	116*	nt	nt	100*	51*
O=S(=O)(NCC1(N2CCOCC2)CCCCC1)c1ccccc1Cl	1	nt	i	i	19
CCOC(=O)COc1ccc(S(=O)(=O)NCc2ccncc2)cc1	-2	-6	i	i	-1
CC(C)(C)C(=O)Nc1nc(=S)ss1	-1	-3	i	100*	1
CCOc1ccc(NCc2cccn2-c2nnc(N3CCC(C(=O)NCCCN4CCCCC4CC)CC3)s2)cc1 (configuration not stated)	22	40*	i	i	25
Cc1ccc(-n2cnnn2)cc1Cl	0	-9	i	i	3
O=C(NCCc1ccccc1)c1ccc2c(=O)[nH]c3c(C(=O)NCC4CCCO4)sc(=S)n3c2c1 (configuration not stated)	-27	49*	i	i	14
Brc1cccc(OCCCCN2CCCCC2)c1	11	10	i	i	-7
CCCCN(CC)CCCNC(=S)Nc1ccc2nc(N3CCN(C)CC3)cc(C)c2c1	18	32	i	i	-5
CCOC(=O)c1sc(NC(=O)c2ccc(Cl)s2)cc1C	-3	2	-15*	i	-9
CC(=O)Nc1ccc(SCCCC(=O)c2ccccc2)cc1	5	-21	i	i	8
CC1=NN(c2cccc(F)c2)C(=O)/C1=C/c1ccc(N(C)C)cc1	-102	-3	i	i	7
COc1ccc(OC)c(NC(=O)CSc2nn3c(=O)c(C)nnc3s2)c1	-4	-5	i	i	14
O=C(c1cccs1)[C@@H]1[C@@H]2C(=O)N(Cc3ccc4c(c3)OCO4)C(=O)[C@@H]2C2c3ccccc3C=CN21 (some centres not stated)	-11	-7	nt	i	82*
Cc1cccnc1NC(=S)NC(=O)c1cccs1	10	1	i	25*	-21
CCN(CC)CCOc1ccc2c(c1)C(=NO)c1cc(OCCN(CC)CC)ccc1-2	10	90*	i	i	-8
CC(C)c1ccc(NC2CCCN(C(=O)c3ccsc3)C2)cc1 (configuration not stated)	-3	-35	i	i	-3
CCc1ccccc1N(CC(=O)NC1CCCCC1)C(=O)CCC(=O)Nc1ccccn1	5	-36	-5.8*	i	12
NS(=O)(=O)c1ccc(N=Nc2c[nH]c(=O)c(O)c2)cc1	-330	2	i	i	74*
CCN(CC)c1ccc(/C=N/OCC(=O)Nc2cccc(C)c2)cc1	6	-16	i	25*	21
O=C(NC(NNc1ccc([N+](=O)[O-])cc1)(C(F)(F)F)C(F)(F)F)c1ccc(F)cc1	-10	1	i	100*	14
N#CC1=C(S)N(c2ccc(F)cc2)C2(CCCCC2)NC1=O	6	0	i	i	-2
